Source: ChEMBL document CHEMBL1146374, “Clubbed triazoles: a novel approach to antitubercular drugs” (Eur J Med Chem, 2007)
Converted amounts (≈) assume the structure as drawn.

Legend:
[1] = Cytotoxicity against Vero-C1008 cells at 6.25 to 50 ug/ml; assay type: cell-based; conditions: chlorocebus sabaeus
Summary of the method: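 Vero-C-1008 cells were exposed to compounds at several concentrations across 6.25–50 µg/ml. Cytotoxicity was read out by neutral red uptake.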

[2] = system: Mycobacterium tuberculosis; experiment: (§1) Antituberculosis activity against Mycobacterium tuberculosis H37Rv by Microplate Alamar Blue Assay; assay type: functional
Summary of the method: (§2)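 MIC against M. tuberculosis H37Rv (ATCC 27294) in BACTEC 12B medium by broth microdilution (MABA). Primary actives were retested at lower concentrations. MIC is the lowest concentration giving a […] fluorescence reduction versus controls. Fluorescent compounds were run in the BACTEC 460 radiometric system. Rifampin was the reference.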

[3] = system: Staphylococcus aureus; experiment: Antibacterial activity against Staphylococcus aureus at 50 to 100 uM after 24 hrs by well diffusion method; assay type: functional
Summary of the method: (§3)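 Agar well diffusion: nutrient agar plates with 10 mm wells cut by sterile cork borer; 24-h subcultured bacteria swabbed onto the plates from nutrient broth. Compounds were dissolved in chloroform and added to wells at […]. Gentamycin served as the standard antibiotic.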

[4] = system: Mycobacterium tuberculosis; experiment: Growth inhibition of Mycobacterium tuberculosis H37Rv at 6.25 ug/ml by Microplate Alamar Blue Assay; assay type: functional; conditions: read-out: GI
Summary of the method: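 Primary single-concentration screen against M. tuberculosis H37Rv (ATCC 27294) in BACTEC 12B medium by MABA broth microdilution, read as % inhibition. Compounds that fluoresce were tested in the BACTEC 460 radiometric system. More than 95% inhibition was the activity cutoff.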

[5] = system: Mycobacterium tuberculosis; experiment: as §1; assay type: functional; summary of the method: as §2; remark: listed apart in the source
[6] = system: Pseudomonas aeruginosa; experiment: Antibacterial activity against Pseudomonas aeruginosa at 50 to 100 uM after 24 hrs by well diffusion method; assay type: functional; summary of the method: as §3
[7] = system: Escherichia coli; experiment: Antibacterial activity against Escherichia coli at 50 to 100 uM after 24 hrs by well diffusion method; assay type: functional; summary of the method: as §3
[8] = system: Salmonella typhi; experiment: Antibacterial activity against Salmonella typhi at 50 to 100 uM after 24 hrs by well diffusion method; assay type: functional, Salmonella enterica subsp. enterica serovar Typhi
Summary of the method: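 Agar well diffusion on nutrient agar plates; wells cut with a 10 mm sterile cork borer. Plates swabbed with 24-h subcultured bacteria from nutrient broth. Compounds dissolved in chloroform and added to wells at a range of concentrations. Gentamycin was the standard.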

SMILES	Activity [1]	MIC [2] [µM]	zone of inhibition [3] [mm]	inhibition of growth at 6.25 µg/mL [4] [%]	MIC [5] [µg/mL]	zone of inhibition [6] [mm]	zone of inhibition [7] [mm]	Inhibition [8] [%]
CC(=O)Nc1nc(Cc2nnc(S)n2N)cs1	Non-toxic	6.25 (≈ 1.69 µg/mL)	18	100	< 6.25	16	15	14
NNC(=O)CSc1nnc(Cc2csc(NCCC(=O)O)n2)n1NC(=O)c1ccccc1	Non-toxic	6.25 (≈ 2.98 µg/mL)	20	96	< 6.25	18	14	12
O=C(O)CCNc1nc(Cc2nnc(SCC(=O)N/N=C\c3ccccc3)n2NC(=O)c2ccccc2)cs1	Non-toxic	3.13 (≈ 1.77 µg/mL)	18	98	< 6.25	12	14	12
N#CCSc1nnc(Cc2csc(NC(=O)c3ccccc3)n2)n1NC(=O)c1ccccc1	Non-toxic	3.13 (≈ 1.49 µg/mL)	26	100	< 6.25	24	22	18
CO[C@H]1/C=C/O[C@@]2(C)Oc3c(C)c(O)c4c(O)c(c(/C=N/N5CCN(C)CC5)c(O)c4c3C2=O)NC(=O)/C(C)=C\C=C\[C@H](C)[C@H](O)[C@@H](C)[C@@H](O)[C@@H](C)[C@H](OC(C)=O)[C@@H]1C [RIFAMPIN]	–	–	–	97	15 (≈ 18.2 µM)	–	–	–
CC(=O)Nc1nc(Cc2nnc(SCC(=O)NN)n2NC(=O)c2ccccc2)cs1	Non-toxic	3.13 (≈ 1.4 µg/mL)	32	100	< 6.25	32	26	24
NNC(=O)CSc1nnc(Cc2csc(NC(=O)c3ccccc3)n2)n1NC(=O)c1ccccc1	Non-toxic	6.25 (≈ 3.18 µg/mL)	33	100	< 6.25	34	30	29
CC(=O)Nc1nc(Cc2nnc(SCC(=O)N/N=C/c3ccccc3)n2NC(=O)c2ccccc2)cs1	Non-toxic	1.56 (≈ 0.834 µg/mL)	–	96	< 6.25	–	–	–
O=C(CSc1nnc(Cc2csc(NC(=O)CCl)n2)n1NC(=O)c1ccccc1)N/N=C/c1ccccc1	Non-toxic	0.78 (≈ 0.444 µg/mL)	–	98	< 6.25	–	–	–
CC(=O)Nc1nc(Cc2nnc(SCC#N)n2NC(=O)c2ccccc2)cs1	Non-toxic	6.25 (≈ 2.58 µg/mL)	22	97	< 6.25	22	20	16
NNC(=O)CSc1nnc(Cc2csc(NC(=O)CCl)n2)n1NC(=O)c1ccccc1	Non-toxic	3.13 (≈ 1.51 µg/mL)	16	98	< 6.25	16	12	14
O=C(CSc1nnc(Cc2csc(NC(=O)c3ccccc3)n2)n1NC(=O)c1ccccc1)N/N=C/c1ccccc1	Non-toxic	0.39 (≈ 0.233 µg/mL)	32	98	< 6.25	30	30	27
CC(=O)Nc1nc(Cc2nnc(S)n2NC(=O)c2ccccc2)cs1	Non-toxic	–	16	–	< 6.25	16	20	16
